Series [1] concerns Mus musculus. The series can be described thus: Effect on behavioral changes in 14 weeks old MitoPark mouse striatum assessed as DOPAC level at 30 mg/kg/day by HPLC analysis. Format: functional. The method, boiled down: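 Striatum from MitoPark mice on diet targeting 30 mg/kg/day or vehicle diet (wild-type littermate controls) was homogenized by sonication in 0.1 M acid at 0.1 g/mL. Samples were held 60 min at 4 °C and centrifuged. Dopamine, DOPAC and HVA were measured by HPLC with electrochemical detection against a 3,4-DHBA internal standard and standard curves. Mean ± SEM.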

Series [2] concerns Mus musculus. In words: Effect on behavioral phenotype in MitoPark mouse at baseline assessed as higher rearing behavior at 30 mg/kg/day administered for 3 weeks and measured after 60 mins. Format: functional, organism-based. A digest of the protocol:
(§1)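 MitoPark mice, 5 weeks old, were allocated by baseline 60-min LMA to untreated diet or diet targeting 30 mg/kg/day (reformulated every 3 weeks). Wild-type littermates received vehicle diet. Body weight and food intake were recorded weekly. 60-min LMA (distance, rearing) was run at 8, 11, 14 and 17 weeks of age.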

Series [3] addresses Leucine-rich repeat serine/threonine-protein kinase 2 (Mus musculus) (UniProt Q5S006). In words: In vivo inhibition of LRRK2 in 20 weeks old MitoPark mouse lung assessed as reduction in total LRRK2 protein level at 30 mg/kg/day administered for 15 weeks by Western blotting analysis. Format: functional, organism-based. The method, boiled down: (§2)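 MitoPark mice on drug-containing diet targeted to 30 mg/kg/day from 5 weeks of age, with the diet reformulated every 3 weeks to hold the target. Untreated-diet MitoPark and wild-type littermate controls. Killed by CO2 at 20 weeks of age. Lung and kidney taken from 5 mice per group for pSer935 and total LRRK2 immunoblots.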
In general terms: In western blotting, separated proteins are transferred to a membrane and probed.

Series [4] has the same target. The series can be described thus: In vivo inhibition of LRRK2 in MitoPark mouse assessed as reduction in pSer935 LRRK2 at 30 mg/kg administered for 15 weeks and measured after 24 hrs by Western blotting analysis relative to control. It counts as functional, organism-based. The method, boiled down: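 MitoPark mice fed diet targeted to 30 mg/kg/day, or untreated diet, from 5 weeks of age. Cortex collected after 3, 9 or 15 weeks of treatment, n = 10 per group. Blots probed for pSer935 LRRK2, total LRRK2 (MJFF-2 antibody) and GAPDH. pSer935 reported relative to vehicle-diet MitoPark mice.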

The target is the same in series [5]. The series can be described thus: In vivo inhibition of LRRK2 in C57Bl/6 mouse brain assessed as reduction in pSer935 LRRK2 at 30 mg/kg administered for 11 days and measured for 4 to 24 hrs by Western blotting analysis. Format: functional, organism-based. The conditions noted are these: time 11.0 day. A digest of the protocol:
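Male C57Bl/6 mice, singly housed on a reversed light cycle. Fed drug diet targeted to 3, 10, 30, 60 or 120 mg/kg/day (assuming 3 g/day intake), or untreated diet, for 11 days. Killed 4, 8 or 24 h after dark-cycle onset, n = 5 per group. Cortex immunoblotted for pSer935/total LRRK2 and total LRRK2/GAPDH. Total LRRK2 detected with MJFF2 antibody.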

In series [6] the test system is Mus musculus. In words: Effect on behavioral changes in 14 weeks old MitoPark mouse striatum assessed as TH level at 30 mg/kg/day by […] relative to control. It counts as functional. A digest of the protocol: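 Striatal protein (20 μg) from diet-treated MitoPark and wild-type mice was denatured at 70 °C for 10 min and run on 3-8% Tris-acetate gels. Blots were probed with anti-tyrosine hydroxylase and anti-GAPDH overnight at 4 °C, then an HRP secondary. TH is expressed as % of control.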

Series [7] can be described thus: Unbound brain concentration in C57Bl/6 mouse administered for 11 days. It counts as ADME, tissue-based. Conditions: in vivo, 264 h, dose 3-100 mg/kg, time 11 day. The method, boiled down: (§3)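 Male C57Bl/6 mice, singly housed on a reversed 12 h light cycle, were fed diet formulated to give 3, 10, 30, 60 or 120 mg/kg/day (assumes 3 g/day intake) or untreated diet for 11 days. Body weight and food intake were monitored. Spontaneous locomotion and rearing were recorded over 60 min. On day 11, mice were euthanized 4, 8 or 24 h after dark onset and plasma and brain drug levels measured; n = 5 per group.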

A short description of series [8]: Unbound brain concentration in C57Bl/6 mouse at 3 mg/kg, po administered for 1 hr. It counts as ADME, organism-based. Conditions: in vivo.
Series [9] has as its target 5-hydroxytryptamine receptor 2B (Homo sapiens, UniProt P41595). In words: Inhibition of serotonin 5-HT2B (unknown origin). The method, boiled down:
(§4)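 Radioligand binding selectivity screen was run at 10 μM, mean of three determinations. Where inhibition exceeded 50%, full concentration-displacement curves were run in triplicate and IC50 was obtained by nonlinear least-squares regression.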

Series [10] in a line: Unbound plasma concentration in C57Bl/6 mouse administered for 11 days. Format: ADME, cell-free. The conditions noted are these: 264 h, dose 3-100 mg/kg, time 11 day. A digest of the protocol:
as §3

Series [11] deals with Mus musculus. The series can be described thus: Effect on body weight in MitoPark mouse at 30 mg/kg administered for 15 weeks. It counts as functional, organism-based. The method, boiled down: as §1
Series [12] has as its target Leucine-rich repeat serine/threonine-protein kinase 2 (Mus musculus) (UniProt Q5S006). The series can be described thus: In vivo inhibition of LRRK2 in C57Bl/6 mouse brain assessed as decrease in pSer935 LRRK2 measured after 1 hr by Western blotting analysis. Format: functional, organism-based. The conditions noted are these: dose 1-100 mg/kg, route po. The method, boiled down:
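Male C57Bl/6 mice, 20-25 g. Single oral dose of 1-100 mg/kg suspended in 30% Captisol (10 mL/kg), or vehicle, given 1 h before CO2 euthanasia. Cortex frozen on dry ice and pSer935 LRRK2 read by Western blot. n = 5 per group.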

Series [13] shares this target. In words: In vivo inhibition of LRRK2 in 20 weeks old MitoPark mouse kidney assessed as reduction in total LRRK2 protein level at 30 mg/kg/day administered for 15 weeks by Western blotting analysis. Format: functional, organism-based. The method, boiled down: as §2
Series [14] deals with T1, Peroxisome proliferator-activated receptor gamma (Homo sapiens, UniProt P37231).
T1 sequence (P37231 whole entry): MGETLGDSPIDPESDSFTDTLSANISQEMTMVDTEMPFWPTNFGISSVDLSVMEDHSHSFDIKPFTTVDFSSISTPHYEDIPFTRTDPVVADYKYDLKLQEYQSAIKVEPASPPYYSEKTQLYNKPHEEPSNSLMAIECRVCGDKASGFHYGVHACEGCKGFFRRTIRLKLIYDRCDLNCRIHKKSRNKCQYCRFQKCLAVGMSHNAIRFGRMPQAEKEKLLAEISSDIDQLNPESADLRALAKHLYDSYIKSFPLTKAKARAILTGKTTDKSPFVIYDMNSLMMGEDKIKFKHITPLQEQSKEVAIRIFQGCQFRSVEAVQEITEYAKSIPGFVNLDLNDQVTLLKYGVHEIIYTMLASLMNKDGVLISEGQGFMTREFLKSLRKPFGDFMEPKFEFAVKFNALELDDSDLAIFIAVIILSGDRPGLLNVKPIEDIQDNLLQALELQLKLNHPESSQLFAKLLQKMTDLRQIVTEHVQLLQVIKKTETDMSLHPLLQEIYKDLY
The series can be described thus: Inhibition of peroxisome proliferator-activated receptors gamma (unknown origin). A digest of the protocol:
as §4

The nature of series [15]: Toxicity in C57Bl/6 mouse assessed as lower food intake measured after 1 to 3 days. The conditions noted are these: in vivo, time 1-3 day. The method, boiled down: as §3
Series [16] can be described thus: Oral biavailability in C57Bl/6 mouse at 10 mg/kg measured after 480 mins by LC-MS/MS analysis. It counts as ADME, organism-based. The conditions noted are these: in vivo. The method, boiled down:
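Male C57Bl/6 mice (20-25 g) given a single IV dose (2 mg/kg) or oral dose (10 mg/kg). Blood was sampled at 5, 15, 30, 60, 120, 240, 360 and 480 min and plasma prepared by centrifugation. Plasma drug levels were measured by LC/MS/MS. Values are mean (CV%), N=3.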

Calls of active or inactive are those of the source. The calls are words filed in the database; no cut-off is given here. Bounds are passed on as bounds.

This is an account of results in ChEMBL document CHEMBL5653623 (J Pharmacol Exp Ther, 2015).

Sequence of Leucine-rich repeat serine/threonine-protein kinase 2 (Mus musculus) (Q5S006 whole entry): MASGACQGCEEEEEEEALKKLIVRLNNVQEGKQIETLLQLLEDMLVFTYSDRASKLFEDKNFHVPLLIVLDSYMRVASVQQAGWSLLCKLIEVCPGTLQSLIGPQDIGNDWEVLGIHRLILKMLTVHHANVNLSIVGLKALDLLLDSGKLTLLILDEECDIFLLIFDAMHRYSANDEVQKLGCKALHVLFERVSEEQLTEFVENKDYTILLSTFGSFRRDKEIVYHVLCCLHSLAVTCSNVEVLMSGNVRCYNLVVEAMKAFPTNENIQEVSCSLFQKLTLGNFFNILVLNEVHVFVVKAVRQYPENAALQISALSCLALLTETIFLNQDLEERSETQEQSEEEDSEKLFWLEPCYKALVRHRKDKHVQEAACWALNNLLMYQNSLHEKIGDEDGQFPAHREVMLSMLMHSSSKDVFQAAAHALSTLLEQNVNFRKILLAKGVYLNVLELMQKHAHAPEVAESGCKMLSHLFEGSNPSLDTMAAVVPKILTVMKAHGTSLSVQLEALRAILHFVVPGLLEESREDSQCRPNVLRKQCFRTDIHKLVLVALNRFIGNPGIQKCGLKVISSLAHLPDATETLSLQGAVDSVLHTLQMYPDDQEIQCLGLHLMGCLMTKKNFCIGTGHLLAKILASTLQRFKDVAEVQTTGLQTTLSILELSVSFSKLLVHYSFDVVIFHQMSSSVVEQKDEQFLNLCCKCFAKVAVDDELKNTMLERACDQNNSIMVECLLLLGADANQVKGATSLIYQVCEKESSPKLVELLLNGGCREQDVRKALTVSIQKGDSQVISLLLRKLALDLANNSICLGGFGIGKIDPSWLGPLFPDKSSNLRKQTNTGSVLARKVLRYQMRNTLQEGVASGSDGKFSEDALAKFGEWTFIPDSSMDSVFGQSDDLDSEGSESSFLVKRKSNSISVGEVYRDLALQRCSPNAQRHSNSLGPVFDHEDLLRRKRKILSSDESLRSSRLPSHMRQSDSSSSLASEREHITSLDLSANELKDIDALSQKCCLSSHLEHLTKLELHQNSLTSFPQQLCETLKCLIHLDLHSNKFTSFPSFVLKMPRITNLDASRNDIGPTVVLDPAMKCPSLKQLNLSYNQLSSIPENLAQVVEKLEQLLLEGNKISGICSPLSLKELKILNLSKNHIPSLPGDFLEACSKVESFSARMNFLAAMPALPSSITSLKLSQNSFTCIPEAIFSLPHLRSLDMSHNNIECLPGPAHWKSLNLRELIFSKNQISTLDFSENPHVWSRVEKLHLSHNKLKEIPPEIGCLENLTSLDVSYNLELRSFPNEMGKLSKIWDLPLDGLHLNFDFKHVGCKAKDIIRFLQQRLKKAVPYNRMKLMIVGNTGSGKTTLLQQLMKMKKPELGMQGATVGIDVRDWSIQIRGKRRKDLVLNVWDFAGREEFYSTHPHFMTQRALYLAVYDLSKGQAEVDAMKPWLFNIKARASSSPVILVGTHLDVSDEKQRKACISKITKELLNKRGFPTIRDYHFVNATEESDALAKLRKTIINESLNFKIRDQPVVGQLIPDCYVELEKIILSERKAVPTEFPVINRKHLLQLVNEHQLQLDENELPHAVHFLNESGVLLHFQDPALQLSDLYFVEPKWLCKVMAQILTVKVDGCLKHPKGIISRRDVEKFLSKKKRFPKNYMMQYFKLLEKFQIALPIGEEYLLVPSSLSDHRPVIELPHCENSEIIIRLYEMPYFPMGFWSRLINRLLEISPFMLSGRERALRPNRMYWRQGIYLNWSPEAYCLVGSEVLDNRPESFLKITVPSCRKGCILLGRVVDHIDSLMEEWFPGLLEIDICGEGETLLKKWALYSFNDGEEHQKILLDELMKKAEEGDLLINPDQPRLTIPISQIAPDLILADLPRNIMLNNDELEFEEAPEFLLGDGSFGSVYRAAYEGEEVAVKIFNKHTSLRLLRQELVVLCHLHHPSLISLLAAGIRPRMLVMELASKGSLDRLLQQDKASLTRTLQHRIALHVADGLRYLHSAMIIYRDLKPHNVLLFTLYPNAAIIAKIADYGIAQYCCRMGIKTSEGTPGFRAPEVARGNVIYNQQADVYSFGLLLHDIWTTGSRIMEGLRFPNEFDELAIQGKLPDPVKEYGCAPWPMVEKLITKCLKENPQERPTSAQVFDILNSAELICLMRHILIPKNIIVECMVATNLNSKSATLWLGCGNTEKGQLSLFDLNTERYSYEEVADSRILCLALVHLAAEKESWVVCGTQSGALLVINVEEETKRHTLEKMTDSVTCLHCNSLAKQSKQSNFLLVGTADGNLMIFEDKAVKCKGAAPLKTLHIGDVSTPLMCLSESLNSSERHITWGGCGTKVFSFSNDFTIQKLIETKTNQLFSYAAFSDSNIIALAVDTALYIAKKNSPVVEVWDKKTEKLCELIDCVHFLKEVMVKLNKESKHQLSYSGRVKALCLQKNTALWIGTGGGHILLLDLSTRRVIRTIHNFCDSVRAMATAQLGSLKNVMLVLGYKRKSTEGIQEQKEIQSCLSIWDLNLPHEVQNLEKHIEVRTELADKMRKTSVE
Sequence of 5-hydroxytryptamine receptor 2B (P41595 whole entry): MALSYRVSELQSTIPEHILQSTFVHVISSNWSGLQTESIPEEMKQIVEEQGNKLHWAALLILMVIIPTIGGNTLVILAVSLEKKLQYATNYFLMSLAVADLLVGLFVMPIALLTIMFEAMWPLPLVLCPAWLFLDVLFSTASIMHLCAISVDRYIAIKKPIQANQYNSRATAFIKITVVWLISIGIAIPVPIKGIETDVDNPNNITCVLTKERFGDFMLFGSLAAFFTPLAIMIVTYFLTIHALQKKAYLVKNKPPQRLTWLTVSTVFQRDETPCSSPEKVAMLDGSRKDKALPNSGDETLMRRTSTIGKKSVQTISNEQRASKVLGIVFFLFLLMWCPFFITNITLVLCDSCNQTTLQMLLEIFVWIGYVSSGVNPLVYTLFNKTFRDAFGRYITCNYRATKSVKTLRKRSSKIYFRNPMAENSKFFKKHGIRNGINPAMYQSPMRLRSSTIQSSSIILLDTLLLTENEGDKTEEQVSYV

For `C[C@@H]1CN(c2cc(-c3n[nH]c4ccc(OC5(C)CC5)cc34)ncn2)C[C@H](C)O1` [MLi-2], the figures for the Activity in series [1], in series [6] and in [15] were 7521 ng/g, 42.6% and “Toxic”, respectively. Moreover, the outcome in [2] was Active. Also, the inhibition entry in series [3], in series [5] and in series [13] was “Active” throughout. In addition, the values for the inhibition in series [4] and in series [12] were more than 90% and “Dose-Dependent Effect”, respectively. In addition, the entries for the “Drug uptake(free)” value in series [7], in [8] and in series [10] were “Dose-Dependent Effect”, 2.4 nM and “Dose-Dependent Effect”, respectively. Also, the IC50 (commonly the concentration that inhibits the measured activity by half) was found to be 1.2 µM in series [9] and 6.5 µM in [14]. For the same molecule, the result in series [11] was inactive. Also, the bioavailability (commonly dose-corrected exposure relative to a reference, in per cent) in series [16] was 45%.
